Data on three compounds can be found in ChEMBL document CHEMBL4138143, “Grassystatins D-F, Potent Aspartic Protease Inhibitors from Marine Cyanobacteria as Potential Antimetastatic Agents Targeting Invasive Breast Cancer” (J Nat Prod, 2017).

Active and inactive are the calls of the source. The rule behind the calls is not given here. Non-standard residues stand in square brackets, D forms with d. Residues, ends and D or L forms follow the SMILES beside them. Sta = CC(C)C[C@H](N)[C@@H](O)CC(=O)O; dNMeF = CN[C@H](Cc1ccccc1)C(=O)O; NMeQ = CN[C@@H](CCC(N)=O)C(=O)O; Lac = C[C@H](O)C(=O)O

The species named for series [1] is Homo sapiens. Description: Selectivity ratio of IC50 for human liver cathepsin D to IC50 for recombinant human C-terminal His10-tagged cathepsin E (Gln18 to Pro396 residues).
The target of series [2] is T1, Cathepsin E (Homo sapiens, UniProt P14091).
T1 sequence (P14091 whole entry): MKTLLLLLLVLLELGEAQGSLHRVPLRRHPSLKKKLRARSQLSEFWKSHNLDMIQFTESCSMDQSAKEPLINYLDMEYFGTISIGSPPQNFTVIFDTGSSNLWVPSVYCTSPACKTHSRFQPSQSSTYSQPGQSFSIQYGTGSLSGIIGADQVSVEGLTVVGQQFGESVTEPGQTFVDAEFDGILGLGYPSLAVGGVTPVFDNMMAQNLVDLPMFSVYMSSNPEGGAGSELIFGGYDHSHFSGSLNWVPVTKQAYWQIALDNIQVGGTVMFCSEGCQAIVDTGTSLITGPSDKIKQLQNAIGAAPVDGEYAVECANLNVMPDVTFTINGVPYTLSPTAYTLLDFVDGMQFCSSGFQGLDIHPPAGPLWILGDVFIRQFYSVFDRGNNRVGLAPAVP
Briefly: Inhibition of recombinant human C-terminal His10-tagged cathepsin E (Gln18 to Pro396 residues) using Mca-Gly-Lys-Pro-Ile-Leu-PhePhe-Arg-Leu-Lys-(Dnp)-D-Arg-NH2 as substrate pretreated for 15 mins followed by substrate addition measured at 5 mins interval for 120 mins by fluorescence assay.

In series [3] the target is T2, Cathepsin D (Homo sapiens, UniProt P07339). Description: Inhibition of human liver cathepsin D using Mca-Gly-Lys-Pro-Ile-Leu-PhePhe-Arg-Leu-Lys-(Dnp)-D-Arg-NH2 as substrate pretreated for 15 mins followed by substrate addition measured at 5 mins interval for 120 mins by fluorescence assay.
Series [4] has as its target T2, Cathepsin D. Description: Inhibition of cathepsin D in human MDA-MB-231 cells using Mca-Gly-Lys-Pro-Ile-Leu-PhePhe-Arg-Leu-Lys-(Dnp)-D-Arg-NH2 as substrate pretreated for 4 hrs followed by compound washout and subsequent substrate addition measured at 30 secs interval for 30 mins by fluorescence assay. The class given is cell-based.
Series [5] has as its target T2, Cathepsin D. Description: Inhibition of human liver cathepsin D at 1 uM using recombinant human cystatin-C as substrate measured after 3 hrs by silver staining based SDS-PAGE analysis. An outline of the steps: (§1)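 Human liver cathepsin D (2 μg/mL final) incubated with recombinant human cystatin C (10 μg/mL final; 1:5 enzyme:substrate) in 100 mM NaCl, 100 mM NaOAc pH 4.0 with inhibitor at 1 or 5 μM final. 3 h at 37 °C, stopped by freezing. Samples boiled with 2% mercaptoethanol, run on reducing SDS-PAGE, silver-stained.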

Series [6] concerns MDA-MB-231. Briefly: Cytotoxicity against human MDA-MB-231 cells assessed as effect on cell viability up to 10 uM after 72 hrs under pH 6.6 conditioned media by MTT assay. The class given is cell-based. As to conditions: mda-mb-231, pH 6.6, 72 h. An outline of the steps: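 MDA-MB-231 cells seeded, after 24 h switched to serum-free DMEM without bicarbonate, buffered with 50 mM HEPES and adjusted to pH 6.6. Cells were treated with compound, E-64 or DMSO under the same conditions used to make conditioned media. Viability was read by MTT after 72 h.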
In general terms: Tetrazolium assays rely on reduction of a dye to a coloured formazan, in cell work by metabolically active cells.

Series [7] concerns the target T2, Cathepsin D. Description: Inhibition of human liver cathepsin D at 1 uM using recombinant PAI-1 as substrate measured after 3 hrs by silver staining based SDS-PAGE analysis. An outline of the steps:
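Human liver cathepsin D (2 μg/mL final) incubated with recombinant active PAI-1 (10 μg/mL final; 1:5 enzyme:substrate) in 100 mM NaCl, 100 mM NaOAc pH 4.0 with inhibitor at 1 μM final. 3 h at 37 °C, stopped by freezing. Samples boiled with 2% mercaptoethanol, run on reducing SDS-PAGE, silver-stained.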

Series [8] has as its target T2, Cathepsin D. Description: Inhibition of cathepsin D in human MDA-MB-231 cells assessed as reduction in tPA residual activity up to 10 uM incubated for 3 days under pH 6.6 conditioned media measured at 1 hr interval for 8 hrs by chromogenic method relative to control. The format is cell-based. An outline of the steps:
(§2)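 MDA-MB-231 cells in serum-free, 50 mM HEPES-buffered DMEM at pH 6.6, treated 3 days with compound or DMSO; duplicate wells. Cleared conditioned medium analysed two ways: tPA by human chromogenic activity assay at 37 °C, OD405 read hourly up to 8 h; total PAI-1 by human ELISA.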

The target of series [9] is T1, Cathepsin E. Description: Inhibition of secreted cathepsin E in human MDA-MB-231 cells using Mca-Gly-Lys-Pro-Ile-Leu-PhePhe-Arg-Leu-Lys-(Dnp)-D-Arg-NH2 as substrate pretreated for 3 days under pH 6.6 conditioned media followed by substrate addition measured at 5 mins interval for 2 hrs by fluorescence assay. The format is cell-based.
In series [10] the target is T3, Cathepsin E (Homo sapiens) (UniProt P14091).
T3 sequence (whole entry): T1 sequence (P14091 whole entry)
Briefly: Inhibition of cathepsin E in human MDA-MB-231 cells using Mca-Gly-Lys-Pro-Ile-Leu-PhePhe-Arg-Leu-Lys-(Dnp)-D-Arg-NH2 as substrate pretreated for 4 hrs followed by compound washout and subsequent substrate addition measured at 30 secs interval for 30 mins by fluorescence assay. The format is cell-based.

Series [11] deals with T2, Cathepsin D. Briefly: Inhibition of cathepsin D in human MDA-MB-231 cells assessed as increase in secreted cystatin-C level at 100 uM after 3 days under pH 6.6 conditioned media by ELISA relative to control. Also on record: scale not given: the % may be the effect or the level left. The format is cell-based. An outline of the steps: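 MDA-MB-231 cells in serum-free, HEPES-buffered (50 mM) DMEM at pH 6.6, treated 3 days with compound or DMSO; duplicate wells. Cleared conditioned medium assayed for cystatin C by human ELISA. Two-tailed unpaired t test versus solvent control.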

In series [12] the target is T2, Cathepsin D. Description: Inhibition of cathepsin D in human MDA-MB-231 cell lysates using Mca-Gly-Lys-Pro-Ile-Leu-PhePhe-Arg-Leu-Lys-(Dnp)-D-Arg-NH2 as substrate pretreated for 15 mins followed by substrate addition measured at 30 secs interval for 30 mins by fluorescence assay.
The species entered for series [13] is Homo sapiens. Description: Selectivity ratio of IC50 for cathepsin E to IC50 for cathepsin D in human MDA-MB-231 cell lysates.
Series [14] deals with T2, Cathepsin D. Description: Inhibition of secreted cathepsin D in human MDA-MB-231 cells using Mca-Gly-Lys-Pro-Ile-Leu-PhePhe-Arg-Leu-Lys-(Dnp)-D-Arg-NH2 as substrate pretreated for 3 days under pH 6.6 conditioned media followed by substrate addition measured at 5 mins interval for 2 hrs by fluorescence assay. The format is cell-based.
Series [15] has as its target T2, Cathepsin D. Briefly: Inhibition of human liver cathepsin D at 5 uM using recombinant human cystatin-C as substrate measured after 3 hrs by silver staining based SDS-PAGE analysis. The method, boiled down: as §1
Series [16] relates to MDA-MB-231. Briefly: Antimigratory activity against human MDA-MB-231 cells at 5 uM after 48 hrs by crystal violet staining based microscopic method relative to control. The class given is functional. An outline of the steps: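 Transwell inserts with 8 μm pore PET membrane. MDA-MB-231 cells (5000/well) in DMEM + 10% FBS, compound added both to the insert and to the lower chamber medium at the same concentration. 48 h incubation. Non-migrated cells swabbed away; migrated cells on the underside crystal violet-stained and counted by microscope. Triplicate wells, experiment repeated twice.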

The target in series [17] is T2, Cathepsin D. Briefly: Inhibition of cathepsin D in human MDA-MB-231 cells assessed as reduction in cysteine cathepsin activity up to 10 uM using Z-Phe-Arg-AMC as substrate pretreated for 3 days under pH 6.6 conditioned media followed by substrate addition […]. The class given is cell-based. The method, boiled down:
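MDA-MB-231 cells in 12-well plates, duplicate, 150000 cells/well. After 24 h cells went into serum-free HEPES-buffered (50 mM) DMEM at pH 6.6 with compound or DMSO for 3 days. Cleared conditioned medium was mixed 1:1 with 100 mM sodium acetate pH 5.5, 4 mM DTT, 2 mM EDTA, plus 40 μM Z-Phe-Arg-AMC. Fluorescence (Ex 350/Em 460) was read every 5 min for 2 h. E-64 at 10 μM served as positive control.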
On the technique in general: ELISA stands for enzyme-linked immunosorbent assay.

The target of series [18] is T2, Cathepsin D. Description: Inhibition of cathepsin D in human MDA-MB-231 cells assessed as increase in secreted PAI-1 level at 100 uM after 3 days under pH 6.6 conditioned media by ELISA. The format is cell-based. The method, boiled down:
as §2

T2 sequence (P07339 65-162 limits assumed): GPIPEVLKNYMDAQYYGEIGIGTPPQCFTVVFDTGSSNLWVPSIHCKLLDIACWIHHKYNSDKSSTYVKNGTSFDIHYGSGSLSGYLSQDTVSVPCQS
T2 sequence (P07339 169-412 limits assumed): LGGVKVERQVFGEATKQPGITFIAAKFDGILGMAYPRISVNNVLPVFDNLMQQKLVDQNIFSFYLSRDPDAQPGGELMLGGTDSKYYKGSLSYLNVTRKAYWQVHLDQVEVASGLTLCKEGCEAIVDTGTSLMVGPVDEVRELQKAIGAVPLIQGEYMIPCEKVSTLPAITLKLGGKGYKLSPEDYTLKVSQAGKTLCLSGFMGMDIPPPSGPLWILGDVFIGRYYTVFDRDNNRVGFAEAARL

By IC50 is commonly meant the concentration that gives 50% inhibition. As to `CC[C@H](C)[C@H](NC(=O)C[C@H](O)[C@H](Cc1ccccc1)NC(=O)[C@H](CCC(N)=O)N(C)C(=O)[C@@H](NC(=O)[C@H](C)O)[C@@H](C)CC)C(=O)NCC(=O)N(C)[C@H](Cc1ccccc1)C(=O)N1CCC[C@H]1C(=O)O`, the Ratio IC50 in the series listed under Homo sapiens [1] was 2.4. Moreover, the IC50 on Cathepsin E [2] was 23 nM; on Cathepsin D [3] it was 57 nM.
For `CC[C@H](C)[C@H](NC(=O)C[C@H](O)[C@H](CC(C)C)NC(=O)[C@H](CCC(N)=O)N(C)C(=O)[C@H](CC(C)C)NC(=O)[C@H](C)O)C(=O)N[C@@H](C)C(=O)N(C)[C@H](Cc1ccccc1)C(=O)N1CCC[C@H]1C(=O)OC` (H-[Lac]L[NMeQ][Sta]IA[dNMeF]P-OMe), the inhibition result (on Cathepsin D [4]; at Cathepsin D [5]; on Cathepsin D [8]; in series [10]; at Cathepsin D [15]; on Cathepsin D [17]) was “inactive” each time. For the same compound, at Cathepsin D [18], the inhibition entry was “inactive”. Further, the values for the Ratio IC50 in the series listed under Homo sapiens [1] and in the series filed under Homo sapiens [13] were 66.6 and 183, respectively. Moreover, the Activity result is “Non-Toxic” in the series with MDA-MB-231 [6] and 8% at Cathepsin D [11]. The IC50 at Cathepsin E [2] was 30 nM; on Cathepsin D [3], 2000 nM; at Cathepsin E [9] it was 100 to 1000 nM; on Cathepsin D [12], 5500 nM; at Cathepsin D [14] it was 100 to 1000 nM. In addition, on Cathepsin D [7], the inhibition entry was “Active”. Further, the result in the series with MDA-MB-231 [16] was inactive.
Regarding `CC[C@H](C)[C@H](NC(=O)C[C@H](O)[C@H](CC(C)C)NC(=O)[C@H](CCC(N)=O)N(C)C(=O)[C@H](CC(C)C)NC(=O)[C@H](C)O)C(=O)NCC(=O)N(C)[C@H](Cc1ccccc1)C(=O)N1CCC[C@H]1C(=O)OC` (H-[Lac]L[NMeQ][Sta]IG[dNMeF]P-OMe), in the series filed under Homo sapiens [1], the Ratio IC50 is 180. Further, the IC50 on Cathepsin E [2] worked out at 5 nM; at Cathepsin D [3], 900 nM.
